Screening data: PubChem BioAssay, several laboratories
MBD2 DNA inh = inhibitors of human MBD2 binding to methylated oligonucleotide; TR-FRET; inhibition, % at 4.4 µM; 370,000 tested, 0.31% active; AID 686964; in the data active = inhibition above about 13%
UHRF1 binding = UHRF1 methyl-DNA binding inhibition; Q96T88; UHRF1 binding to methylated oligo, TR-FRET; inhibition, % at 4.4 µM; 370,000 tested, 0.75% active; AID 687016; in the data active = inhibition above about 21%;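 note: UHRF1 SRA domain binding a hemimethylated CpG hairpin DNA probe; 0% = median of test compound wells and 100% = reference inhibitor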
Target sequence (Q96T88 whole entry, looked up, the tested form may be a part): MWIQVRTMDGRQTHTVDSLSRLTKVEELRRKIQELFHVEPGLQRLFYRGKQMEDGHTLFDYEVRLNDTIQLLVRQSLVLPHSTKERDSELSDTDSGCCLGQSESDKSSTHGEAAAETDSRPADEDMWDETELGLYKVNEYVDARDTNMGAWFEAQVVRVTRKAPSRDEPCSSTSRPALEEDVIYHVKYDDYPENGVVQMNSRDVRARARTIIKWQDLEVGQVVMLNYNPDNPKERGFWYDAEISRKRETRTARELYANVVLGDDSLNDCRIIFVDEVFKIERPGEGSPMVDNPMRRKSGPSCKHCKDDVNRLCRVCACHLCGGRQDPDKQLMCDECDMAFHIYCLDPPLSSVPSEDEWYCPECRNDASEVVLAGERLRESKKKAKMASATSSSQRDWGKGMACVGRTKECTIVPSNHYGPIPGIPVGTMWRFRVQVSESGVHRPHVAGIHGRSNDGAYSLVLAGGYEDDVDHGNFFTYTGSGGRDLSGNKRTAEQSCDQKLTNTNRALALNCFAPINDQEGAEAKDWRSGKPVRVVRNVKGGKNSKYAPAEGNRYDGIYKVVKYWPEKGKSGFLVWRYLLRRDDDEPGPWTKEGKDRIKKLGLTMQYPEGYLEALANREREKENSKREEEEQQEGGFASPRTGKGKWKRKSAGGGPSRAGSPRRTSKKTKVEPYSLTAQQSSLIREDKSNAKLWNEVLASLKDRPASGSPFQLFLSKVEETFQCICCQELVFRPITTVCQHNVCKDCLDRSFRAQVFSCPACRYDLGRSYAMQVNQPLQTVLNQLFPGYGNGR
LEDGF integ inh = blocks HIV-1 LEDGF/p75-dependent DNA integration; TR-FRET IN-LEDGF/p75 DNA integration, Eu/Cy5; inhibition, % at 3.7 µM; 370,000 tested, 0.64% active; AID 743269;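 active = inhibition above the screen-wide mean plus 3 SD, cut at about 13% in these data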;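 note: signal is the Cy5 over europium emission ratio at 671 and 618 nm; 0% = plate median of compound wells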
ATG4B inhibitor = ATG4B (human) cysteine protease inhibition | Q9Y4P1 | ATG4B cleavage of LC3-PLA2, NBD-HPC fluorescence, 1 h | inhibition, % at 8.33 µM | 340,000 tested, 0.51% active | AID 504462; in the data active = inhibition above about 40%
CSN inh = blocks human CSN-mediated cullin deneddylation | inhibition, % at 12.5 µM | AID 651999 | Q92905 | Purified CSN, SCF-Nedd8-OG deneddylation, fluorescence polarization | 360,000 tested, 0.38% active;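 active = pattern-corrected inhibition above about 35%, with an unprinted fluorescence ratio check between 0.5 and 1.5, limit read from the data, passing the limit was not always enough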;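 note: 0% = enzyme with substrate and 100% = substrate without enzyme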
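Material: human Csn5 produced in HEK293T cells; Input: enzyme 0.24 nM; Reagent: SCFSkp2-Nedd8OG substrate at 10 nM final; Dosing: 12.5 µM compound; Incubation: 90 min reaction at room temperature; Detection: fluorescence polarization of the substrate; Evaluation: % inhibition of substrate cleavage by Csn5; Control set: substrate-only high control, full reaction low control.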
rCAG binder = binds r(CAG) RNA repeats; r(CAG) RNA repeat, TO-PRO-1 dye displacement fluorescence; inhibition, % at 3 µM; 370,000 tested, 1.3% active;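 active = inhibition above the plate cutoff, the mean of all test compounds on that plate plus 3 SD, cut at about 35% in these data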;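 note: 0% = DMSO alone and 100% = 100 µM mitoxantrone as full dye displacement; higher means more dye released from RNA so lower well fluorescence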
Starred values were filed as active, the others as inactive; · = no result shown. Sampled rows, rich in hits. Any-hit rate of the full collection: about 3.1%.

SMILES	MBD2 DNA inh	UHRF1 binding	LEDGF integ inh	ATG4B inhibitor	CSN inh	rCAG binder
COc1cccc(/C=C/C(=O)OCC(=O)NCCC2=CCCCC2)c1	0.8	36.6*	2.9	-7.2	1.3	-10.5
CCOC(=O)N1CCN(S(=O)(=O)c2ccc(C(=O)NNc3nc4c(C)cccc4s3)cc2)CC1	2.0	-2.6	0.5	-4.5	5.2	75.5*
CC(CCC(C)C(C)(C)C)[C@@H]1CC[C@H]2C3C[C@H](OS(O)(=S)=S)[C@H]4C[C@H](OS(O)(=S)=S)[C@@H](OS(O)(=S)=S)C[C@]4(C)[C@H]3CC[C@]12C (stereo partly specified) (tested in a mixture with another compound)	·	·	·	83.7*	35.0*	·
C=CCN1[C@H](Cc2ccccc2)COc2cccc(N3CCCC3)c2S1(=O)=O	0.5	1.6	0.2	·	·	6.2
Cc1cccc(NC(=O)C2CCCN2S(=O)(=O)c2cccc3cccnc23)c1C (stereo unspecified)	-0.3	0.4	0.8	·	·	1.5
Cc1cc2cc(C#N)c(NCCNC(=S)NCCCN3CCOCC3)nc2cc1C	-0.9	-2.8	-2.6	-8.0	1.6	2.4
CC(C)C(=O)N1CC[C@H]2[C@H](CCCN2Cc2ccccc2)C1	2.7	-3.0	1.5	·	·	1.0
CC(C)C[C@H](NC(C)(C)C(=O)NC1CCCCC1)C(=O)NCCc1c[nH]c2ccccc12	-0.9	2.4	2.4	·	·	·
Cc1cc(C(=O)COC(=O)c2ccc(O)cc2)c(C)n1-c1ccccc1F	12.5	21.2*	-1.3	-5.8	-3.4	2.1
CCCN(CCO)CCCc1ccccc1	1.2	-1.2	88.6*	-4.3	-5.0	0.8
O=c1c2c([N+](=O)[O-])cc([N+](=O)[O-])cc2sn1Cc1ccccc1	-3.4	-3.3	-4.4	0.2	-1.7	3.4
CCOC(=O)CNC(=O)CSc1nc2ccccc2c(=O)n1-c1ccc(Cl)cc1	2.2	-1.1	1.2	·	·	-0.2
COC(=O)[C@]12C[C@H](CC(=O)NCc3ccccc3)C(=O)N(Cc3ccco3)C1=C[C@H](COCc1ccccc1)O[C@@H]2C	3.6	-0.4	7.0	·	·	14.5
O=C(c1nc(SCc2ccc([N+](=O)[O-])cc2)n2ccccc12)C(F)(F)F	0.6	23.6*	0.0	2.3	-0.9	-1.1
CCOc1ccc(N2C(=O)C3Sc4[nH]c(=O)sc4C(/C=C/c4ccccc4)C3C2=O)cc1 (stereo unspecified)	0.7	-0.8	-3.1	18.3	16.1	57.2*
O=C(O)Cc1sc(N/N=C\c2ccccc2)nc1-c1ccccc1	2.0	-5.2	24.7*	27.7	17.5	44.1*
O=C1CS/C(=N/N=C/c2ccccc2OS(=O)(=O)c2ccccc2)N1	-5.6	-2.8	4.6	4.9	1.4	27.0
CCOC(=O)[C@]12CCCC3=C1N(CCC3)C(=O)[C@@H](CC(=O)N1CCC(c3ccccc3)CC1)C2	-0.6	1.0	-1.5	·	·	0.6
O=C(c1cc2nc(C3CC3)cc(C(F)F)n2n1)N1CCOCC1	2.5	20.9*	4.0	-1.3	13.5	9.6
COc1cccc(N2CC(NC(=O)c3cccc4ccccc34)CC2=O)c1 (stereo unspecified)	-4.5	33.6*	-1.6	-13.1	0.6	-3.4
O=C(Nc1nnc(-c2cccs2)s1)C1CC1	-2.3	0.0	1.3	-8.0	-3.3	0.7
CN(C)c1ccc(C(=O)NC2(N3CCC3=O)CCCC2)cc1	4.4	30.8*	-5.0	5.2	0.6	-3.4
Cc1ccc(C(=O)Oc2oc(-c3ccccc3)nc2C=Nc2ccc(N(C)C)cc2)cc1	4.4	-1.5	-0.9	-6.0	46.6*	1.7
CN1N=C(c2ccc(Cl)cc2)CC(c2ccc(Cl)cc2)C1=O (stereo unspecified)	7.2	22.1*	0.6	9.1	2.2	-5.8
CC(COc1cccc(C(F)(F)F)c1)CN1CCC(C(O)(c2ccccc2)c2ccccc2)CC1 (stereo unspecified)	1.2	0.5	-5.3	·	·	1.5
SMILES	MBD2 DNA inh	UHRF1 binding	LEDGF integ inh	ATG4B inhibitor	CSN inh	rCAG binder
Cc1ccc(-n2nc(-c3ccco3)cc2C(=O)O)cc1	10.1	31.2*	8.9	14.3	37.7*	21.6
O=c1nc(Nc2ccc(Br)cc2)sc2ccc([N+](=O)[O-])cc12	-2.8	11.7	5.6	5.4	46.2*	11.1
COc1ccccc1N1CCN(C(=O)c2ccc3nc(-c4ccco4)c(-c4ccco4)nc3c2)CC1	-2.4	-5.0	2.3	-20.7	-3.7	6.4
CCCCC(C(=O)NC(=O)NCc1ccccc1)N1C(=O)c2ccccc2C1=O (stereo unspecified)	11.7	22.7*	2.4	-6.0	-6.2	3.2
O=C(Cn1ncc2c1-c1ccccc1OC2)N1CCN(Cc2ccccc2)CC1	10.8	27.2*	1.7	-3.8	-1.0	-7.0
Cc1ccccc1C(=O)N[C@H](C(=O)N1CCC[C@H]1C(=O)NCCc1ccccc1Cl)c1ccccc1	1.9	-1.6	-1.5	·	·	0.1
COc1ccccc1Nc1nn2c(=O)c3ccc(C(=O)NCc4cccnc4)cc3nc2s1	·	·	·	·	84.1*	·
CC(C)=CCC/C(C)=C/CN1CC(=O)N2[C@H](C[C@@]3(n4ccc5ccccc54)c4ccccc4N(S(=O)(=O)c4ccccc4)[C@@H]23)C1=O	0.5	-0.9	6.6	·	·	13.7
COc1ccccc1CCc1nnc(CCC(=O)NCC(C)Oc2cccnc2)o1 (stereo unspecified)	5.4	17.7	2.7	11.9	5.6	-9.7
COC(=O)CCC(=O)OC1(C)C(=O)C=C2C=C3CCCN3C=C2C1=O (stereo unspecified)	-4.4	1.1	7.9	-5.0	6.2	9.6
Cc1ccccc1Nc1cc2ccccc2c(=O)[nH]1	·	·	·	33.8	29.0	·
Cc1oc(CC(C)C)cc1C(N)=O	5.3	26.3*	4.4	3.8	-12.0	-0.3
O=C(c1ccccc1)N1CCCc2ccccc21	9.3	20.8*	1.2	-0.4	-1.0	-3.5
CCOC(=O)c1ccc(NC(=O)c2nc[nH]c2C(=O)NCCNC(=O)c2[nH]cnc2C(=O)Nc2ccc(C(=O)OCC)cc2)cc1	-1.6	2.1	-2.3	-7.8	5.4	9.4
COc1cc(/C=N/NC(=O)c2nnn(-c3nonc3N)c2C(C)C)ccc1OCc1ccc(F)cc1	10.1	20.7*	2.8	17.1	4.0	4.8
Cc1ccc(-n2nc3c(N4CCC(C(=O)NCc5ccccc5C)CC4)nnc(C)c3c2C)cc1	·	·	·	54.1*	16.9	·
CC(/C=C1\SC(=S)N(CCC(=O)Nc2ccccc2O)C1=O)=C\c1ccccc1	-5.3	-6.7	3.6	5.7	35.7*	14.8
CCOc1ccccc1N1CCN(S(=O)(=O)c2ccc3c4c(cccc24)C(=O)N3)CC1	6.9	4.7	11.2	5.1	11.8	37.3*
O=C(c1cccc(S(=O)(=O)N2CCCCCC2)c1)N1CCN(c2ccccc2F)CC1	1.9	-1.5	1.7	2.4	4.2	-3.4
COc1ccc(N2Cc3ccccc3/C2=N\C(=O)Nc2ccccc2)cc1	2.3	22.4*	3.0	-8.6	2.0	0.3
CC(=O)c1cc(-c2ccccc2S(=O)(=O)NC(C)(C)C)c(=O)n2c1CCC2	-6.8	-0.8	3.4	·	·	1.7
